The record followed here is ChEMBL document CHEMBL3758165, “In vitro interactions between anidulafungin and nonsteroidal anti-inflammatory drugs on biofilms of Candida spp” (2016).

What all share (assay type): functional
Assay [1] relates to Meyerozyma guilliermondii. In words: Antibiofilm activity against Candida guilliermondii ATCC 6260 assessed as fractional inhibitory concentration by two dimensional checkerboard dilution method in presence of diclofenac. The procedure, abridged:
(§1)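 Preformed 48 h disk biofilms (RPMI 1640, MOPS pH 7, 37 °C), PBS-washed, exposed 24 h at 37 °C on rocker to two-dimensional checkerboard of anidulafungin plus NSAID in RPMI; NSAID final 0.1 µM to 100 mM. XTT reduction at 490 nm; SMIC = combination giving 50% metabolic reduction versus drug-free control; FIC index calculated; triplicate on different days.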

Assay [2] deals with Nakaseomyces glabratus. Nature of the assay: Antibiofilm activity against Candida glabrata ATCC 15126 after 48 hrs by XTT reduction assay relative to control. Further details: scale not given: the % may be the effect or the level left. In outline: (§2)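 Biofilms grown on autoclaved PVC disks: 1·10^6 cfu ml-1 cells, adhesion 1.5 h at 37 °C shaking 100 rpm, PBS wash, then 48 h at 37 °C in RPMI 1640 (MOPS, pH 7). Metabolic activity read by XTT–menadione reduction, 2 h at 37 °C, supernatant formazan at 490 nm, relative to drug-free control; triplicate on different days.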
A general note: Tetrazolium dyes change colour on reduction, which living cells bring about.

Assay [3] has as its system Candida albicans. Nature of the assay: Antibiofilm activity against Candida albicans 17a18 by two dimensional checkerboard dilution method in presence of ibuprofen. The procedure, abridged: as §1
Assay [4] deals with Meyerozyma guilliermondii. Nature of the assay: Antibiofilm activity against Candida guilliermondii a83 assessed as fractional inhibitory concentration by two dimensional checkerboard dilution method in presence of aspirin. In outline:
(§3)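 Biofilms were grown on PVC disks from 2 ml of a 1·10^6 cfu/ml cell suspension. Adhesion ran 1.5 h at 37 °C with shaking at 100 rpm. Disks were PBS-washed, then matured 48 h at 37 °C in RPMI 1640 (MOPS, pH 7). Biofilms were washed again and given 24 h at 37 °C of anidulafungin/NSAID checkerboard combinations (NSAID final 0.1 µM–100 mM). Read-out was XTT-menadione (2 h, 37 °C, 490 nm). SMIC was defined as 50% reduction versus drug-free control, from which FICI was calculated. Triplicates were run on different days.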

The test system of assay [5] is Candida albicans. Nature of the assay: Antibiofilm activity against Candida albicans 17a18 assessed as fractional inhibitory concentration by two dimensional checkerboard dilution method in presence of aspirin. The procedure, abridged:
as §1

Assay [6] concerns Meyerozyma guilliermondii. Nature of the assay: Antibiofilm activity against Candida guilliermondii ATCC 6260 after 48 hrs by XTT reduction assay relative to control. Further details: scale not given: the % may be the effect or the level left. The procedure, abridged:
as §2

The test system of assay [7] is Meyerozyma guilliermondii. Nature of the assay: Antibiofilm activity against Candida guilliermondii a410 by two dimensional checkerboard dilution method in presence of ibuprofen. In outline: as §3
The subject of assay [8] is Candida albicans. Nature of the assay: Antibiofilm activity against Candida albicans ATCC 90028 by two dimensional checkerboard dilution method in presence of aspirin. In outline: as §1
For assay [9], the system named is Nakaseomyces glabratus. Nature of the assay: Antibiofilm activity against Candida glabrata 18a10 assessed as fractional inhibitory concentration by two dimensional checkerboard dilution method in presence of aspirin. The procedure, abridged:
as §1

Assay [10] deals with Meyerozyma guilliermondii. In words: Antibiofilm activity against Candida guilliermondii ATCC 6260 by two dimensional checkerboard dilution method in presence of diclofenac. The procedure, abridged: as §1
The subject of assay [11] is Meyerozyma guilliermondii. Nature of the assay: Antibiofilm activity against Candida guilliermondii a83 after 48 hrs by XTT reduction assay relative to control. Further details: scale not given: the % may be the effect or the level left.
Assay [12] concerns Candida albicans. Nature of the assay: Antibiofilm activity against Candida albicans 17a18 assessed as fractional inhibitory concentration by two dimensional checkerboard dilution method in presence of diclofenac. The procedure, abridged:
as §1

Assay [13] relates to Candida albicans. Nature of the assay: Antibiofilm activity against Candida albicans ATCC 10231 assessed as fractional inhibitory concentration by two dimensional checkerboard dilution method in presence of aspirin. The procedure, abridged:
as §1

The test system of assay [14] is Meyerozyma guilliermondii. In words: Antibiofilm activity against Candida guilliermondii ATCC 6260 at 1 mM after 24 hrs by XTT reduction assay relative to control. Further details: scale not given: the % may be the effect or the level left. The procedure, abridged:
(§4)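 Biofilms grown on sterilized PVC disks: 1·10^6 cfu/ml Candida cells adhered for 1.5 h at 37 °C with shaking, washed with PBS, then matured 48 h at 37 °C in RPMI 1640 (MOPS, pH 7). Preformed biofilms were washed and exposed to drug, alone or in two-dimensional checkerboard combination, in RPMI 1640 for 24 h at 37 °C on a rocker.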

Assay [15] deals with Meyerozyma guilliermondii. In words: Antibiofilm activity against Candida guilliermondii ATCC 6260 at 0.1 uM to 100 mM after 48 hrs by XTT reduction assay relative to control. Further details: scale not given: the % may be the effect or the level left. In outline: as §4
Assay [16] has as its system Candida albicans. Nature of the assay: Antibiofilm activity against Candida albicans ATCC 90028 at 0.1 uM to 100 mM after 48 hrs by XTT reduction assay relative to control. Further details: scale not given: the % may be the effect or the level left. In outline: as §4
The test system of assay [17] is Meyerozyma guilliermondii. In words: Antibiofilm activity against Candida guilliermondii ATCC 6260 at 0.2 mM after 24 hrs by XTT reduction assay relative to control. Further details: scale not given: the % may be the effect or the level left. In outline:
as §4

`CCCCCOc1ccc(-c2ccc(-c3ccc(C(=O)N[C@@H]4C[C@@H](O)[C@@H](O)NC(=O)[C@@H]5[C@@H](O)[C@@H](C)CN5C(=O)[C@H]([C@@H](C)O)NC(=O)[C@H]([C@H](O)[C@@H](O)c5ccc(O)cc5)NC(=O)[C@@H]5C[C@@H](O)CN5C(=O)[C@H]([C@H](C)O)NC4=O)cc3)cc2)cc1`: the Ratio (in assay [1]; in [4]; in the assay with Candida albicans [5]; in the assay with Nakaseomyces glabratus [9]; in the assay with Candida albicans [12]; in the assay with Candida albicans [13]) was 0.05 each time. In addition, the Activity in the assay with Nakaseomyces glabratus [2] is reported as 27.41%; in [6] it was 51.21%; in assay [11], 47.83%. Moreover, the MIC in the assay on Candida albicans [3] came to 0.4 µg/mL; in assay [7], 0.4 µg/mL; in the assay on Candida albicans [8], 0.1 µg/mL; in [10], 0.1 µg/mL.

`CC(=O)Oc1ccccc1C(=O)O` [ASPIRIN] came in with an Activity in [14] of 54.12%.

On to `O=C([O-])Cc1ccccc1Nc1c(Cl)cccc1Cl.[Na+]` [DICLOFENAC SODIUM], for which the Activity was 60.98% in assay [15] and 51.15% in the assay on Candida albicans [16].

As to `CC(C)Cc1ccc(C(C)C(=O)O)cc1` (configuration not stated) [IBUPROFEN], the Activity in assay [17] amounted to 64.43%.
